Data set [1] relates to Mycobacterium tuberculosis. Nature of the data set: Antimicrobial activity against Mycobacterium tuberculosis H37Rv at 6.25 ug/ml by alamar blue assay. The data set is classed as functional. In a few lines:
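M. tuberculosis H37Rv (ATCC 27294) tested in the TAACF screening program by microplate Alamar Blue assay (MABA) at a single concentration of 6.25; read-out was percent growth inhibition.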
On the technique in general: The colour change of resazurin is a common sign of viable cells or microbes.

Data set [2] can be described thus: Cytotoxicity against HEK293 cells by MTT assay. The data set is classed as cell-based. The note with it: human, read-out: LC50 (the source's name). The method in brief: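 HEK-293 cells seeded at 12 000 cells/well in DMEM with 10% FCS at 37 °C, 5% CO₂. After 48 h, half the medium was renewed. Hydrochloride salts in 17% glycerine/33% DMSO/50% water were added; vehicle served as control. After 72 h, MTT was added for 3 h, then formazan was solubilised with 10% SDS/0.01 M HCl. A544 (reference 640 nm) was read, and LC50 came from a Boltzmann sigmoidal fit.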

The test system of data set [3] is Mycobacterium tuberculosis. Put plainly: Antimicrobial activity against Mycobacterium tuberculosis H37Rv by alamar blue assay. The data set is classed as functional. The method in brief: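 M. tuberculosis H37Rv (ATCC 27294) microplate Alamar Blue assay (MABA), run within the TAACF screening program.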

Converted amounts (≈) assume the structure as drawn.

Consider `CC(C)[C@@H]1C[C@@H](OC(c2ccccc2)c2ccccc2)CCN1C` (relative stereo), for which the inhibition (as a rule, the relative decrease from the control value, in per cent) at 6.25 µg/mL in data set [1] amounted to 12%. For the same compound, the CC50 in data set [2] is 69.4 µg/mL (≈ 215 µM).

Compound `CC(C)[C@H]1C[C@@H](OC(c2ccccc2)c2ccccc2)CCN1C` (relative stereo) came in with an inhibition at 6.25 µg/mL in data set [1] of 68%. The CC50 in data set [2] worked out at 98.1 µg/mL (≈ 303 µM).

For `c1ccc(C(O[C@H]2CCN(c3ccccc3)[C@@H](c3ccccc3)C2)c2ccccc2)cc1` (relative stereo), the inhibition at 6.25 µg/mL in data set [1] was 39%. In data set [2], the CC50 is 77.8 µg/mL (≈ 185 µM).

For the compound `NNC(=O)c1ccncc1` [ISONIAZID], the inhibition at 6.25 µg/mL in data set [1] was > 99%. In data set [2], the CC50 is > 576 µg/mL.

In the case of `CC(C)[C@@H]1C[C@@H](OC(c2ccccc2)c2ccccc2)CCN1c1ccccc1` (relative stereo), at 6.25 µg/mL the inhibition in data set [1] was 7%. Besides, the CC50 in data set [2] was found to be 97.1 µg/mL (≈ 252 µM).

Take `CC(C)[C@H]1C[C@@H](OC(c2ccccc2)c2ccccc2)CCN1CCc1ccccc1` (racemic): the inhibition at 6.25 µg/mL in data set [1] was determined as 0%. Besides, the CC50 in data set [2] was 62.8 µg/mL (≈ 152 µM).

With `CN1CCC(OC(c2ccccc2)c2ccccc2)CC1.Cl` [DIPHENYLPYRALINE HYDROCHLORIDE], the inhibition at 6.25 µg/mL in data set [1] was found to be 5%. The CC50 in data set [2] turned out to be 108 µg/mL. Besides, the MIC (commonly the lowest concentration that inhibits growth of the organism) in data set [3] was determined as 64 µg/mL.

On to `CC(C)[C@H]1C[C@@H](OC(c2ccc(Cl)cc2)c2ccc(Cl)cc2)CCN1CCc1ccccc1` (racemic), for which, in data set [1], the inhibition at 6.25 µg/mL turned out to be 0%. The CC50 in data set [2] turned out to be 76.5 µg/mL (≈ 158 µM).

`CC(C)[C@H]1C[C@@H](OC(c2ccc(Cl)cc2)c2ccc(Cl)cc2)CCN1C` (racemic) gave an inhibition at 6.25 µg/mL in data set [1] of 74%. Further, the CC50 in data set [2] was determined as 17.9 µg/mL (≈ 45.7 µM).

In data set [1], `CC(C)[C@H]1C[C@@H](OC(c2ccccc2)c2ccccc2)CCN1c1ccccc1` (relative stereo) showed an inhibition at 6.25 µg/mL of 36%. Besides, in data set [2], the CC50 is 69.4 µg/mL (≈ 180 µM).

In data set [1], `CN1CCC(OC(c2ccccc2)c2ccccc2)CC1(C)C` (racemic) displayed an inhibition at 6.25 µg/mL of 18%. Also, the CC50 in data set [2] amounted to 105 µg/mL (≈ 338 µM).

`CC1(C)C[C@@H](OC(c2ccccc2)c2ccccc2)CCN1c1ccccc1` (racemic) registered an inhibition at 6.25 µg/mL in data set [1] of 3%. In addition, the CC50 in data set [2] is 65.1 µg/mL (≈ 175 µM).

The compound `c1ccc(C(O[C@H]2CCN(c3ccccc3)[C@H](c3ccccc3)C2)c2ccccc2)cc1` (relative stereo) registered an inhibition at 6.25 µg/mL in data set [1] of 75%. The CC50 in data set [2] turned out to be 112 µg/mL (≈ 266 µM).

Compound `c1ccc(CCN2CCC(OC(c3ccccc3)c3ccccc3)CC2)cc1` showed an inhibition at 6.25 µg/mL in data set [1] of 8%. Further, the CC50 in data set [2] worked out at 14.9 µg/mL (≈ 40.2 µM).

For `Clc1ccc(C(OC2CCN(CCc3ccccc3)CC2)c2ccc(Cl)cc2)cc1`, the inhibition at 6.25 µg/mL in data set [1] came out at 56%. The CC50 in data set [2] is 17.3 µg/mL (≈ 39.2 µM).

Regarding `CN1CCC(OC(c2ccc(Cl)cc2)c2ccc(Cl)cc2)CC1`, the inhibition at 6.25 µg/mL in data set [1] came out at 65%. Further, the CC50 in data set [2] came out at 25.5 µg/mL (≈ 72.7 µM).

These data come from ChEMBL document CHEMBL1149821, “Antimycobacterial activity of diphenylpyraline derivatives” (Eur J Med Chem, 2008).
